Experimental findings from ChEMBL document CHEMBL4814052, “Isatin-derived azoles as new potential antimicrobial agents: Design, synthesis and biological evaluation” (2021) are described below.

Test [1] deals with Escherichia coli. Put plainly: Antibacterial activity against Escherichia coli ATCC 25922 measured after 6 passages by broth microdilution method. It counts as functional, organism-based.
Test [2] concerns Pseudomonas aeruginosa. The test is described as follows: Antibacterial activity against Pseudomonas aeruginosa by broth microdilution method. Format: functional. (In broth dilution the organism is exposed to a series of concentrations in liquid medium.)
Test [3] deals with Enterococcus faecalis. Put plainly: Antibacterial activity against Enterococcus faecalis by broth microdilution method. Format: functional.
Test [4] deals with Staphylococcus aureus. Put plainly: Antibacterial activity against Staphylococcus aureus by broth microdilution method. Format: functional.
Test [5] deals with Escherichia coli. The test is described as follows: Antibacterial activity against Escherichia coli by broth microdilution method. Format: functional.
Test [6] relates to Staphylococcus aureus. The test is described as follows: Antibacterial activity against Staphylococcus aureus ATCC 25923 by broth microdilution method. It counts as functional.
Test [7] has as its system Pseudomonas aeruginosa. Put plainly: Antibacterial activity against Pseudomonas aeruginosa ATCC 27853 by broth microdilution method. It counts as functional.
Test [8] concerns Staphylococcus aureus. Put plainly: Antibacterial activity against methicillin resistant Staphylococcus aureus by broth microdilution method. Format: functional.
In test [9] the test system is Escherichia coli. The test is described as follows: Antibacterial activity against Escherichia coli ATCC 25922 by broth microdilution method. It counts as functional.
Test [10] relates to Staphylococcus aureus. Put plainly: Antibacterial activity against Staphylococcus aureus ATCC 29213 by broth microdilution method. It counts as functional.
The next test deals with Klebsiella pneumoniae. The test is described as follows: Antibacterial activity against Klebsiella pneumonia by broth microdilution method. Format: functional.
A further test relates to Acinetobacter baumannii. The test is described as follows: Antibacterial activity against Acinetobacter baumannii by broth microdilution method. It counts as functional.
The test system of test [11] is Escherichia coli. The test is described as follows: Potency index, ratio of MIC of norfloxacin to MIC of compound for antibacterial activity against Escherichia coli ATCC 25922 by broth microdilution method. Format: functional.
The subject of test [12] is Escherichia coli. Put plainly: Antibacterial activity against Escherichia coli ATCC 25922 measured after 10 passages by broth microdilution method. It counts as functional, organism-based.
For test [13], the system named is Enterococcus faecalis. The test is described as follows: Bactericidal activity against Enterococcus faecalis by broth microdilution method. Format: functional, organism-based.
Test [14] concerns Calf thymus DNA. The test is described as follows: Binding affinity to calf thymus DNA assessed as reduction in neutral red-DNA complex formation by competitive binding assay. It counts as nucleic-acid assay. The settings on record: Bos taurus.
In test [15] the test system is Candida tropicalis. The test is described as follows: Fungicidal activity against Candida tropicalis by broth microdilution method. It counts as functional, organism-based.
Test [16] has as its system Candida tropicalis. Put plainly: Antifungal activity against Candida tropicalis. It counts as functional.
The test system of test [17] is Calf thymus DNA. The test is described as follows: Binding affinity to calf thymus DNA assessed as hyperchromic effect by UV-Vis spectroscopy. Format: nucleic-acid assay. The settings on record: Bos taurus. An outline of the steps:
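UV-Vis absorbance of the compound–DNA mixture is compared with the summed absorbances of free DNA and free compound. Hyperchromism is read as higher absorbance of the mixture than that sum.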

For the next test, the system named is Candida parapsilosis. The test is described as follows: Fungicidal activity against Candida parapsilosis ATCC 22019 assessed as […] by broth microdilution method.

In brackets after ≈: the same amount, converted by molar mass. Activity calls are given as the source filed them. The calls are words filed in the database; no cut-off is given here.

In the case of `CCn1cc(C(=O)O)c(=O)c2cc(F)c(N3CCNCC3)cc21` [NORFLOXACIN], the result in the test with Escherichia coli [1] was inactive. The MIC (as a rule, the lowest concentration found to suppress growth) in the test on Pseudomonas aeruginosa [2] amounted to 2 µg/mL (≈ 6.26 µM); against Enterococcus faecalis [3], 4 µg/mL (≈ 12.5 µM); against Staphylococcus aureus [4], 1 µg/mL (≈ 3.13 µM); with Escherichia coli [5], 16 µg/mL (≈ 50.1 µM); against Staphylococcus aureus [6], 1 µg/mL (≈ 3.13 µM); in the test with Pseudomonas aeruginosa [7], 2 µg/mL (≈ 6.26 µM). The MIC worked out at 8 µg/mL (≈ 25.1 µM) in the test with Staphylococcus aureus [8]; 8 µg/mL (≈ 25.1 µM) against Escherichia coli [9]; 2 µg/mL (≈ 6.26 µM) with Staphylococcus aureus [10]; 4 µg/mL (≈ 12.5 µM) in the test with Klebsiella pneumoniae; 8 µg/mL (≈ 25.1 µM) against Acinetobacter baumannii.

As for `CC(=O)/C=C1\C(=O)N(CCn2cncn2)c2ccccc21`, the Ratio is recorded as 8 in the test with Escherichia coli [11] and 4 in the test on Candida parapsilosis. Further, the minimal inhibitory concentration (MIC) was 32 µg/mL (≈ 113 µM) in the test on Pseudomonas aeruginosa [2]; 32 µg/mL (≈ 113 µM) against Enterococcus faecalis [3]; 64 µg/mL (≈ 227 µM) in the test with Staphylococcus aureus [4]; 64 µg/mL (≈ 227 µM) with Escherichia coli [5]; 128 µg/mL (≈ 453 µM) in the test with Staphylococcus aureus [6]; 32 µg/mL (≈ 113 µM) in the test on Pseudomonas aeruginosa [7]. Further, the MIC against Staphylococcus aureus [8] was 128 µg/mL (≈ 453 µM); in the test on Escherichia coli [9], 1 µg/mL (≈ 3.54 µM); in the test on Candida tropicalis [16] it was 8 µg/mL (≈ 28.3 µM); with Staphylococcus aureus [10] it was 64 µg/mL (≈ 227 µM); in the test on Klebsiella pneumoniae, 32 µg/mL (≈ 113 µM); in the test on Acinetobacter baumannii, 64 µg/mL (≈ 227 µM). For the same compound, the outcome with Escherichia coli [12], in the test with Calf thymus DNA [14] and in the test on Calf thymus DNA [17] was Active. In addition, the result with Enterococcus faecalis [13] and in the test on Candida tropicalis [15] was inactive.

Turning to `Cc1nccn1CCN1C(=O)C(=O)c2ccccc21`, the MIC in the test with Pseudomonas aeruginosa [2] worked out at 128 µg/mL (≈ 501 µM); in the test on Enterococcus faecalis [3], 128 µg/mL (≈ 501 µM); in the test with Staphylococcus aureus [4], 128 µg/mL (≈ 501 µM); against Escherichia coli [5] it was 256 µg/mL (≈ 1000 µM); with Staphylococcus aureus [6], 128 µg/mL (≈ 501 µM); in the test with Pseudomonas aeruginosa [7], 128 µg/mL (≈ 501 µM). Besides, the MIC turned out to be 128 µg/mL (≈ 501 µM) against Staphylococcus aureus [8]; 128 µg/mL (≈ 501 µM) in the test with Escherichia coli [9]; 256 µg/mL (≈ 1000 µM) against Staphylococcus aureus [10]; 64 µg/mL (≈ 251 µM) against Klebsiella pneumoniae; 32 µg/mL (≈ 125 µM) in the test with Acinetobacter baumannii.

Consider `CC(=O)CC1(O)C(=O)N(CCn2cncn2)c2ccccc21` (stereo unspecified), for which the MIC against Pseudomonas aeruginosa [2], against Enterococcus faecalis [3], in the test on Staphylococcus aureus [4], in the test with Escherichia coli [5], against Staphylococcus aureus [6] and against Pseudomonas aeruginosa [7] was 256 µg/mL (≈ 852 µM) in each case. Moreover, the minimum inhibitory concentration (MIC) in the test on Staphylococcus aureus [8] turned out to be 256 µg/mL (≈ 852 µM); with Escherichia coli [9], 512 µg/mL (≈ 1700 µM); in the test with Staphylococcus aureus [10], 256 µg/mL (≈ 852 µM); in the test on Klebsiella pneumoniae it was 256 µg/mL (≈ 852 µM); with Acinetobacter baumannii, 256 µg/mL (≈ 852 µM).

Regarding `Cc1ccc(C(=O)CC2(O)C(=O)N(CCn3cncn3)c3ccccc32)cc1` (stereo unspecified), the MIC against Pseudomonas aeruginosa [2] was found to be 512 µg/mL (≈ 1360 µM); with Enterococcus faecalis [3], 128 µg/mL (≈ 340 µM); against Staphylococcus aureus [4], 256 µg/mL (≈ 680 µM); with Escherichia coli [5], 128 µg/mL (≈ 340 µM); against Staphylococcus aureus [6] it was 256 µg/mL (≈ 680 µM); in the test with Pseudomonas aeruginosa [7], 256 µg/mL (≈ 680 µM). Also, the MIC was found to be 256 µg/mL (≈ 680 µM) against Staphylococcus aureus [8]; 512 µg/mL (≈ 1360 µM) in the test on Escherichia coli [9]; 128 µg/mL (≈ 340 µM) in the test on Staphylococcus aureus [10]; 256 µg/mL (≈ 680 µM) with Klebsiella pneumoniae; 128 µg/mL (≈ 340 µM) in the test with Acinetobacter baumannii.

With `O=C(CC1(O)C(=O)N(CCn2cncn2)c2ccccc21)c1ccccc1` (stereo unspecified), the MIC came out at 512 µg/mL (≈ 1410 µM) with Pseudomonas aeruginosa [2]; 256 µg/mL (≈ 706 µM) against Enterococcus faecalis [3]; 128 µg/mL (≈ 353 µM) against Staphylococcus aureus [4]; 256 µg/mL (≈ 706 µM) against Escherichia coli [5]; 256 µg/mL (≈ 706 µM) in the test on Staphylococcus aureus [6]; 512 µg/mL (≈ 1410 µM) in the test on Pseudomonas aeruginosa [7]. Also, the MIC was 128 µg/mL (≈ 353 µM) against Staphylococcus aureus [8]; 512 µg/mL (≈ 1410 µM) in the test with Escherichia coli [9]; 256 µg/mL (≈ 706 µM) in the test on Staphylococcus aureus [10]; 256 µg/mL (≈ 706 µM) with Klebsiella pneumoniae; 64 µg/mL (≈ 177 µM) against Acinetobacter baumannii.

Take `OC(Cn1cncn1)(Cn1cncn1)c1ccc(F)cc1F`: the outcome in the test on Candida tropicalis [16] was Active.
